GPR7 antag – blocks human GPR7 receptor signaling; AID 1861; inhibition, % at 4.4 µM; 290,000 tested, 1.1% active; GPR7-expressing cells, fluorescence antagonist assay; P48145; in the data active means inhibition above about 16%, passing the limit was not always enough;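 further: cells stimulated with the agonist NPW; 0% = agonist with vehicle and 100% = vehicle without agonist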
Target sequence (P48145 whole entry, looked up): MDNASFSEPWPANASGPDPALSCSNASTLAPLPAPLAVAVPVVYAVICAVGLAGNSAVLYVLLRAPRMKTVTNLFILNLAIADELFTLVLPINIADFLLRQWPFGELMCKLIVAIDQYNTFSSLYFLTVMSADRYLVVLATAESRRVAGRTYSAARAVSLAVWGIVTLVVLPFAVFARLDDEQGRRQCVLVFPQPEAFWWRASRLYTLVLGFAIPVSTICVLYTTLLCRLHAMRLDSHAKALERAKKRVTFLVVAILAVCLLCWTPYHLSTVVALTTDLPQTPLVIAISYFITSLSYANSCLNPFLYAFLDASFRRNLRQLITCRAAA
OX1R antag-1 – human HCRTR1 antagonism; inhibition, % at 5 µM; 330,000 tested, 0.43% active; O43613; CHO/OX1R cells, Fluo-8 calcium fluorescence, orexin A; AID 434989;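 active means inhibition above its plate's threshold, mean inhibition of all tested compounds on the plate plus 3 SD, cut at about 37% in these data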;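 further: 0% = orexin A challenge wells and 100% = SB-334867-A antagonist wells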
OX1R antag-2 – OX1R (human) antagonism | O43613 | OX1R-expressing cells, FRET antagonist read-out | inhibition, % at 6.6 µM | 330,000 tested, 1.8% active | AID 485270; in the data active means inhibition mostly above about 38%, no sharp cut-off; inactive means mostly below about 40%;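 further: 0% = agonist challenge alone and 100% = reference antagonist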
GalR3 antagonist – human GalR3 antagonism; HEK293 GalR3-CNG cAMP membrane potential fluorescence; galR3 body fused to GalR1 C-terminus; inhibition, % at 3 µM; O60755; 360,000 tested, 0.44% active;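 active means inhibition above the screen-wide average plus 3 SD, cut at about 13% in these data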;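 further: forskolin and galanin both at EC90 stimulate the cells; cAMP rise reported by CNG channel membrane potential dye signal; 0% = forskolin plus galanin with DMSO and 100% = forskolin alone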
Target sequence (O60755 1-299 limits assumed): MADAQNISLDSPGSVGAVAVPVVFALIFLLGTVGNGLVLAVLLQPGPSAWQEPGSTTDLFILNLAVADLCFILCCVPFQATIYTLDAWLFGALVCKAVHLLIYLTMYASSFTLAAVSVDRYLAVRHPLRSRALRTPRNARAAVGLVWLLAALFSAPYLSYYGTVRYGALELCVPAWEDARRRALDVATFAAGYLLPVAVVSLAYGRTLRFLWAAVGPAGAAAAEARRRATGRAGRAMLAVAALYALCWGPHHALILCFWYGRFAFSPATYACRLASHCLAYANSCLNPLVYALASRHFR
CHO parental Ca – counter-screen for OX1R antagonists: effect in parental CHO cells. inhibition, % at 5.6 µM. parental CHO-K1, ATP-induced calcium, Fluo-8 fluorescence. 330,000 tested, 0.63% active;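 active means inhibition above that plate's mean sample inhibition plus 3 SD, cut at about 26% in these data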;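 further: 0% = ATP-challenged DMSO wells and 100% = DMSO wells without ATP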
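material = parental CHO cells | also added = ATP as calcium-mobilizing challenge | dosing = single point at 5.6 µM | detection = intracellular calcium via Fluo-8 no-wash fluorescent dye | read-out = % inhibition | benchmarks = low control ATP plus DMSO, high control DMSO only | repeats = one well per compound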
Active calls of the source: *. Most compounds without a hit are left out; they make up all but 3.1% or so of the library.

Screening COc1ccccc1OCC(=O)Nc1ccc(-c2nnc(-c3ccco3)o2)cc1 returned GPR7 antag -7, OX1R antag-1 -2, OX1R antag-2 64*, GalR3 antagonist -3 and CHO parental Ca -15.
`CC(=O)Nc1cccc(-c2csc(Nc3ccccn3)n2)c1` gave GPR7 antag 4, OX1R antag-1 -10, OX1R antag-2 61*, GalR3 antagonist -7 and CHO parental Ca -12.
CC(=O)c1ccc(NC(=O)NNS(=O)(=O)c2ccc([N+](=O)[O-])cc2)cc1 was read as GPR7 antag -11, OX1R antag-1 -3, OX1R antag-2 43, GalR3 antagonist 0 and CHO parental Ca -5.
COc1cccc(Cn2nnc(C(=O)Nc3cc(Cl)ccc3OC)c2N)c1 was read as GPR7 antag 5, OX1R antag-1 13, OX1R antag-2 42*, GalR3 antagonist -2 and CHO parental Ca 30*.
For C=CCNC(=O)c1ccsc1N the results were GalR3 antagonist -7.
Cc1ccc(S(=O)(=O)Oc2ccccc2/C=C2/SC(=O)NC2=O)cc1 was read as GPR7 antag -19, OX1R antag-1 -18, OX1R antag-2 38*, GalR3 antagonist -7 and CHO parental Ca 2.
Screening COc1cc(/C=C/c2ccc3cccc(O)c3n2)c(Br)cc1O returned GPR7 antag -8, OX1R antag-1 19, OX1R antag-2 7, GalR3 antagonist -8 and CHO parental Ca 45*.
Screening O=S(=O)(c1ccc(OC(F)(F)F)cc1)N1CCCC(N2CCOCC2)C1 (stereo not given) returned GPR7 antag -18, OX1R antag-1 -8, OX1R antag-2 5, GalR3 antagonist -3 and CHO parental Ca -7.
For CCCN(CCC)S(=O)(=O)c1ccc(Cl)c([N+](=O)[O-])c1 the results were GPR7 antag 42*, OX1R antag-1 -26, OX1R antag-2 36, GalR3 antagonist -14 and CHO parental Ca -15.
Screening Cc1cc(C)n2nc(-c3sccc3-n3c(C)ccc3C)cc2n1 returned GPR7 antag -15, OX1R antag-1 33, OX1R antag-2 76*, GalR3 antagonist -2 and CHO parental Ca -16.
Screening COCCn1c(SCC#N)nnc1-c1ccccc1O returned GPR7 antag -4, OX1R antag-1 -5, OX1R antag-2 6, GalR3 antagonist -3 and CHO parental Ca 0.
For CN(CC(=O)Nc1ccccc1C(F)(F)F)C(=O)CCc1nc2sc3c(c2c(=O)[nH]1)CCCC3 the results were GPR7 antag -16, OX1R antag-1 -19, OX1R antag-2 16, GalR3 antagonist 1 and CHO parental Ca -15.
Screening Cc1nc(NCCc2ccccc2)c2oc3ccccc3c2n1 returned GPR7 antag -5, OX1R antag-1 19, OX1R antag-2 37*, GalR3 antagonist -9 and CHO parental Ca 46*.
`COCCn1c(SCC#N)nnc1-c1ccc([N+](=O)[O-])cc1` gave GPR7 antag 2, OX1R antag-1 -15, OX1R antag-2 72*, GalR3 antagonist -6 and CHO parental Ca -6.
COc1ccc(S(=O)(=O)Nc2ccccc2N2CCOCC2)cc1OC was read as OX1R antag-1 -29, OX1R antag-2 3, GalR3 antagonist -9 and CHO parental Ca -19.
For CCN(CC)C(=O)Cn1cc(SCC(=O)NC2CCCCC2)c2ccccc21 the results were GalR3 antagonist 7.
CCSc1nnc(N2C(=O)c3ccc(C(=O)c4ccc(C(=O)O)cc4)cc3C2=O)s1 was read as GPR7 antag -17, OX1R antag-1 -10, OX1R antag-2 8, GalR3 antagonist -1 and CHO parental Ca -12.
`C/C(CCC(C)C)=N\Nc1ccc(S(N)(=O)=O)cc1[N+](=O)[O-]` gave GPR7 antag -14, OX1R antag-1 -16, OX1R antag-2 25, GalR3 antagonist -1 and CHO parental Ca -8.
O=C(O)/C=C/c1cn(-c2ccccc2)nc1-c1cc2ccccc2o1 was read as GPR7 antag -7, OX1R antag-1 9, OX1R antag-2 27, GalR3 antagonist 1 and CHO parental Ca -1.
`Cc1ccc(S(=O)(=O)N2CCN(c3ccnc4cc(Cl)ccc34)CC2)cc1C` gave GPR7 antag -15, OX1R antag-1 25, OX1R antag-2 55, GalR3 antagonist -2 and CHO parental Ca 37*.
Screening O=C(Nc1ncccn1)c1ccc([N+](=O)[O-])o1 returned GPR7 antag -5, OX1R antag-1 1, OX1R antag-2 41*, GalR3 antagonist -7 and CHO parental Ca -14.
`Cc1cc2c(cc1S(=O)(=O)N1CCN(c3cccc(C)c3C)CC1)OCCN2C` gave GPR7 antag 4, OX1R antag-1 -37, OX1R antag-2 6 and CHO parental Ca 57*.
Screening O=C(Nc1cccc(-c2nc3ccccc3s2)c1)C1=COCCO1 returned GPR7 antag -5, OX1R antag-1 1, OX1R antag-2 75*, GalR3 antagonist -5 and CHO parental Ca -25.
c1ccc(CC2CCN(C(c3cccs3)c3nnnn3C3CCCC3)CC2)cc1 (stereo not given) was read as GPR7 antag -1, OX1R antag-1 -10, OX1R antag-2 10, GalR3 antagonist -1 and CHO parental Ca -12.
Screening CC(=O)c1sc(N/N=C\c2ccc(N(C)C)cc2)nc1C returned GPR7 antag -6, OX1R antag-1 -9, OX1R antag-2 58*, GalR3 antagonist -5 and CHO parental Ca -16.
`CCc1cccc2c(C(=O)COC(=O)c3nn(C)c(=O)c4ccccc34)c[nH]c12` gave GPR7 antag 0, OX1R antag-1 9, OX1R antag-2 60, GalR3 antagonist -3 and CHO parental Ca -2.
`CCOc1cc(C)c(S(=O)(=O)NC2CC(C)(C)NC(C)(C)C2)cc1C` gave GPR7 antag -2, OX1R antag-1 -19, OX1R antag-2 26, GalR3 antagonist -1 and CHO parental Ca -21.
COc1ccc(C(=O)/C=C2\Sc3ccccc3N2C)cc1 was read as GPR7 antag 4, OX1R antag-1 -5, OX1R antag-2 34, GalR3 antagonist -4 and CHO parental Ca -18.
For Clc1ccc(CNc2ccc(CNc3ncn[nH]3)cc2)c(Cl)c1 the results were GPR7 antag -6, OX1R antag-1 0, OX1R antag-2 9, GalR3 antagonist -5 and CHO parental Ca -3.
CCCN(C(=O)CSCc1ccc(C)cc1)c1c(N)n(Cc2ccccc2)c(=O)[nH]c1=O was read as GalR3 antagonist -4.
Screening O=[N+]([O-])c1ccc(-c2nc3ccc([N+](=O)[O-])cc3[nH]2)cc1 returned GPR7 antag 5, OX1R antag-1 8, OX1R antag-2 67, GalR3 antagonist -2 and CHO parental Ca 13.
For COc1ccc(Oc2cn[nH]c2-c2ccc(O)cc2O)cc1 the results were GPR7 antag 9, OX1R antag-1 0, OX1R antag-2 1, GalR3 antagonist 11 and CHO parental Ca 9.
For CCCCNC(=O)NC1CCCC1 the results were GPR7 antag -5, OX1R antag-1 -5, OX1R antag-2 16, GalR3 antagonist 1 and CHO parental Ca -6.
For O=C(NCc1cccnc1)c1cc(C2CCCCN2C(=O)CCCc2ccccc2)on1 (stereo not given) the results were GalR3 antagonist -6.
